ChEMBL document CHEMBL4837210 (Eur J Med Chem, 2021)
Activity calls are given as the source filed them. No cut-off for these calls is given here.

Legend:
Staphylococcus aureus [1] = assay: Antibacterial activity against erythromycin-susceptible Staphylococcus aureus ATCC 25923 assessed as bacterial growth inhibition incubated for 24 hrs by CLSI protocol based broth microdilution method; type: functional
[2] = molecular target: T1, Cell division protein FtsZ (Bacillus subtilis) (UniProt A5Z1V5); assay: Induction of Bacillus subtilis FtsZ polymerization assessed as formation of bundling of FtsZ protofilaments at 10 ug/ml after 20 mins by transmission electron microscopic analysis; conditions: dose 10.0 µg/ml
T1 sequence (whole entry): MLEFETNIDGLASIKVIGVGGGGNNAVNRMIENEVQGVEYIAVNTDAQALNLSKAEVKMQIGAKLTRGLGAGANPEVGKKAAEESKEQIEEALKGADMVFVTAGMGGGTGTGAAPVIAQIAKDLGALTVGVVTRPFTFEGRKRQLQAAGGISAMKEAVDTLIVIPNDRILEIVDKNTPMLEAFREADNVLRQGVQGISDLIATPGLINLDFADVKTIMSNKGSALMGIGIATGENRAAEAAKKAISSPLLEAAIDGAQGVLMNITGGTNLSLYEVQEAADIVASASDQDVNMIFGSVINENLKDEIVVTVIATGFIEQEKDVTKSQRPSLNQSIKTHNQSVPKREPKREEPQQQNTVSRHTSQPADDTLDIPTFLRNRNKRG
Outline: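 B. subtilis FtsZ was incubated with or without compound for 20 min in Tris pH 7.4 polymerization buffer (KCl, MgCl₂, Triton X-100, GTP). Samples were applied to glow-discharged Formvar carbon-coated copper grids for 10 min, negatively stained with 1% phosphotungstic acid for 1 min, air-dried and imaged by TEM.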

Staphylococcus aureus [3] = assay: Antibacterial activity against Staphylococcus aureus assessed as inhibition of bacterial growth measured by broth microdilution method; type: functional; conditions: time 24 hrs
Outline: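 Broth microdilution in Mueller Hinton broth. A 0.5 McFarland suspension was diluted tenfold, giving an inoculum of 1.5 × 10⁷ cfu/mL. This was added to 2-fold serial compound dilutions from […]. Plates were incubated aerobically at 37 °C for 24 h. MIC was the lowest concentration with no visible turbidity.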

[4] = molecular target: T1, Cell division protein FtsZ (Bacillus subtilis); assay: Induction of Bacillus subtilis FtsZ polymerization by fluorescence spectrophotometry; conditions: dose 2.5-10 µg/ml, time 800.0 sec
Outline: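 Light scattering of B. subtilis FtsZ in 20 mM Tris pH 7.4 with 20 mM KCl, 5 mM MgCl₂ and 0.01% Triton X-100. Protein was preincubated in a cuvette with vehicle (2% DMSO) or compound. GTP was added last (2 mM final), and scattering at excitation 411 nm / emission 430 nm was followed for 800 s.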

[5] = tested on: Staphylococcus epidermidis; assay: Bactericidal activity against penicillin-resistant Staphylococcus epidermidis measured after 24 hrs by CLSI protocol based method; type: functional
Outline: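 MBC after broth microdilution. After 24 h, aliquots from clear wells were plated on tryptic soy agar and incubated aerobically 24 h at 37 °C. MBC was the lowest concentration giving no colonies.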

Streptococcus pyogenes = assay: Antibacterial activity against erythromycin-susceptible Streptococcus pyogenes clinical isolate 1 assessed as bacterial growth inhibition incubated for 24 hrs by CLSI protocol based broth microdilution method; type: functional
Enterococcus faecalis = assay: Antibacterial activity against vancomycin-susceptible Enterococcus faecalis ATCC 29212 assessed as bacterial growth inhibition incubated for 24 hrs by CLSI protocol based broth microdilution method; type: functional
Staphylococcus aureus [6] = assay: Bactericidal activity against […] Staphylococcus aureus ATCC 25923 assessed as log reduction in colony forming unit at 4 times MIC after 3 hrs by time kill assay; type: functional
Outline: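 Samples at 0, 3, 6, 9, 12 and 24 h were serially diluted in MH broth and plated on tryptic soy agar. CFU/mL from colony counts after 24 h at 37 °C.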

Bacillus pumilus = assay: Bactericidal activity against penicillin-susceptible Bacillus pumilus CMCC 63202 measured after 24 hrs by CLSI protocol based method; type: functional
Outline: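 MBC followed on from the 24 h broth microdilution MIC plates. Aliquots from clear wells were spread on tryptic soy agar and incubated aerobically at 37 °C for 24 h. MBC was the minimum concentration giving no colonies.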

Staphylococcus aureus [7] = assay: Antibacterial activity against methicillin-resistant Staphylococcus aureus ATCC 43300 assessed as inhibition of bacterial growth by broth microdilution method; type: functional; conditions: time 24 hrs
Outline: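 Broth microdilution MIC. A 0.5 McFarland suspension was diluted 10-fold and added at 1.5 × 10⁷ cfu/mL to 2-fold dilutions (0.125–64) in Mueller Hinton broth. Incubated aerobically 24 h at 37 °C. MIC was the lowest concentration with no visible turbidity.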

C[n+]1c2ccccc2c(/C=C/c2ccc(C(C)(C)C)cc2)c2ccccc21.[I-]
MIC (Staphylococcus aureus [1]): 0.5 µg/mL | Activity [2]: Active | MIC (Staphylococcus aureus [3]): 0.5 µg/mL | Activity [4]: Dose-Dependent Effect | MIC [5]: 1 µg/mL | MIC (Streptococcus pyogenes): < 0.125 µg/mL | MIC (Enterococcus faecalis): 2 µg/mL | Activity (Staphylococcus aureus [6]): 2.2 CFU | MBC (Bacillus pumilus): 2 µg/mL | MIC (Staphylococcus aureus [7]): 1 µg/mL
